Experiments:
Rattus norvegicus [1] = organism: Rattus norvegicus; test: Effect in the anti ovulatory assay (AOA) in rats expressed as no. of rats ovulating/No of rats treated at 1.0 mg; 9/12; assay type: functional
[2] = molecular target: T1, Gonadotropin-releasing hormone receptor (Rattus norvegicus) (UniProt P30969); test: Duration of action, measured using castrated male rat assay to inhibit luteinizing hormone release.; fully active at 24 hr but not at 48 hr; assay type: functional
T1 sequence (whole entry): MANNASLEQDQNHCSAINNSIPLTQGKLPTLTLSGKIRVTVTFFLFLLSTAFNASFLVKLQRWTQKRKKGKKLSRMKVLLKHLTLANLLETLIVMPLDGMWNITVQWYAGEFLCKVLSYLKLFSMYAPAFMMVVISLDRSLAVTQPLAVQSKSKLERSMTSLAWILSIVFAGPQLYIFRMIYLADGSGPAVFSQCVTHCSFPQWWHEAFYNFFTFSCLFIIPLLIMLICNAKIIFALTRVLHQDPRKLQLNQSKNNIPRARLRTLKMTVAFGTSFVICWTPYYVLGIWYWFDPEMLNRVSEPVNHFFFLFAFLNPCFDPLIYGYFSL

Rattus norvegicus [3] = organism: Rattus norvegicus; test: Effect in the anti ovulatory assay (AOA) in rats expressed as no. of rats ovulating/No of rats treated at 1.0 mg; 2/9; assay type: functional
[4] = molecular target: T1, Gonadotropin-releasing hormone receptor (Rattus norvegicus); test: In vitro potency to inhibit GnRH-mediated LH secretion by cultured pituitary cells relative to [Ac-delta-Pro1,DFpa2,DTrp36]GnRH.; assay type: functional, cell-based; conditions: Pituitary gland cell
Procedure, shortened: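 Dispersed rat pituitary cells in culture; antagonist inhibition of GnRH-stimulated LH secretion. Potency expressed relative to standard antagonist [Ac-Δ3Pro1,D4FPhe2,DTrp3,6]GnRH taken as 1.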

Rattus norvegicus [5] = organism: Rattus norvegicus; test: Effect in the anti ovulatory assay (AOA) in rats expressed as no. of rats ovulating/No of rats treated at 0.5 mg; 3/3; assay type: functional
Rattus norvegicus [6] = organism: Rattus norvegicus; test: Effect in the anti ovulatory assay (AOA) in rats expressed as no. of rats ovulating/No of rats treated at 1.0 mg; 3/7; assay type: functional
Rattus norvegicus [7] = organism: Rattus norvegicus; test: Effect in the anti ovulatory assay (AOA) in rats expressed as no. of rats ovulating/No of rats treated at 50 mg; 4/8; assay type: functional
Rattus norvegicus [8] = organism: Rattus norvegicus; test: Effect in the anti ovulatory assay (AOA) in rats expressed as no. of rats ovulating/No of rats treated at 100 mg; 0/4; assay type: functional
Rattus norvegicus [9] = organism: Rattus norvegicus; test: Effect in the anti ovulatory assay (AOA) in rats expressed as no. of rats ovulating/No of rats treated at 10 mg; 2/2; assay type: functional
Rattus norvegicus [10] = organism: Rattus norvegicus; test: Effect in the anti ovulatory assay (AOA) in rats expressed as no. of rats ovulating/No of rats treated at 250 mg; 4/4; assay type: functional
Rattus norvegicus [11] = organism: Rattus norvegicus; test: Effect in the anti ovulatory assay (AOA) in rats expressed as no. of rats ovulating/No of rats treated at 2.5 mg; 2/7; assay type: functional
Rattus norvegicus [12] = organism: Rattus norvegicus; test: Effect in the anti ovulatory assay (AOA) in rats expressed as no. of rats ovulating/No of rats treated at 0.5 mg; 8/8; assay type: functional
Rattus norvegicus [13] = organism: Rattus norvegicus; test: Effect in the anti ovulatory assay (AOA) in rats expressed as no. of rats ovulating/No of rats treated at 1.0 mg; 4/15; assay type: functional
Rattus norvegicus [14] = organism: Rattus norvegicus; test: Effect in the anti ovulatory assay (AOA) in rats expressed as no. of rats ovulating/No of rats treated at 2.5 mg; 0/2; assay type: functional

In the case of `CC(=O)N[C@H](Cc1ccc2ccccc2n1)C(=O)N[C@H](Cc1ccc(Cl)cc1)C(=O)N[C@H](Cc1cccnc1)C(=O)N[C@@H](CO)C(=O)N[C@@H](Cc1ccc(Nc2n[nH]c(N)n2)cc1)C(=O)N[C@H](Cc1ccc(Nc2n[nH]c(N)n2)cc1)C(=O)N[C@@H](CC(C)C)C(=O)N[C@@H](CCCCNC(C)C)C(=O)N1CCC[C@H]1C(=O)N[C@H](C)N`, the “No. of rats ovulated” value (Rattus norvegicus [1]) is reported as 9.

For `CC(=O)N[C@H](Cc1ccc2ccccc2c1)C(=O)N[C@H](Cc1ccc(Cl)cc1)C(=O)N[C@H](Cc1cccnc1)C(=O)N[C@@H](CO)C(=O)N(C)[C@@H](Cc1ccc(Nc2n[nH]c(N)n2)cc1)C(=O)N[C@H](Cc1ccc(Nc2n[nH]c(N)n2)cc1)C(=O)N[C@@H](CC(C)C)C(=O)N[C@@H](CCCCNC(C)C)C(=O)N1CCC[C@H]1C(=O)N[C@H](C)N`, the Duration of action [2] was 24 h, the “No. of rats ovulated” value (Rattus norvegicus [3]) was 2 and the Relative potency [4] was 1.9.

`CC(=O)Nc1ccc(C[C@@H](NC(=O)[C@H](Cc2ccc(O)cc2)NC(=O)[C@H](CO)NC(=O)[C@@H](Cc2cccnc2)NC(=O)[C@@H](Cc2ccc(Cl)cc2)NC(=O)[C@@H](Cc2ccc3ccccc3c2)NC(C)=O)C(=O)N[C@@H](CC(C)C)C(=O)N[C@@H](CCCCNC(C)C)C(=O)N2CCC[C@H]2C(=O)N[C@H](C)N)cc1` was tested, and the “No. of rats ovulated” value (Rattus norvegicus [5]) was 3, the “No. of rats ovulated” value (Rattus norvegicus [6]) was 3 and the Relative potency [4] was 2.8.

`CC(=O)N[C@H](Cc1ccc2ccccc2c1)C(=O)N[C@H](Cc1ccc(Cl)cc1)C(=O)N[C@H](Cc1cccnc1)C(=O)N[C@@H](CO)C(=O)N(C)[C@@H](Cc1ccc(Nc2n[nH]c(N)n2)cc1)C(=O)N[C@H](Cc1ccc(Nc2n[nH]c(N)n2)cc1)C(=O)N[C@@H](CC(C)C)C(=O)N[C@@H](Cc1ccc(NC(C)C)cc1)C(=O)N1CCC[C@H]1C(=O)N[C@H](C)N` was tested, and the “No. of rats ovulated” value (Rattus norvegicus [7]) was 4, the “No. of rats ovulated” value (Rattus norvegicus [8]) was 0 and the “No. of rats ovulated” value (Rattus norvegicus [9]) was 2.

For `CC(=O)N[C@H](Cc1ccc2ccccc2c1)C(=O)N[C@H](Cc1ccc(Cl)cc1)C(=O)N[C@H](Cc1cccnc1)C(=O)N[C@@H](CO)C(=O)N[C@@H](Cc1ccc(NC(=O)Nc2cccc(Cl)c2)cc1)C(=O)N[C@H](Cc1ccc(NC(=O)Nc2cccc(Cl)c2)cc1)C(=O)N[C@@H](CC(C)C)C(=O)N[C@@H](CCCCNC(C)C)C(=O)N1CCC[C@H]1C(=O)N[C@H](C)N`, the “No. of rats ovulated” value (Rattus norvegicus [10]) was 4.

With `CC(=O)N[C@H](Cc1ccc2ccccc2c1)C(=O)N[C@H](Cc1ccc(Cl)cc1)C(=O)N[C@H](Cc1cccnc1)C(=O)N[C@@H](CO)C(=O)N(C)[C@@H](Cc1ccc(O)cc1)C(=O)N[C@H](Cc1ccc(Nc2n[nH]c(N)n2)cc1)C(=O)N[C@@H](CC(C)C)C(=O)N[C@@H](CCCCNC(C)C)C(=O)N1CCC[C@H]1C(=O)N[C@H](C)N` the “No. of rats ovulated” value (Rattus norvegicus [11]) was 2.

In the case of `CC(=O)N[C@@H](Cc1c[nH]cn1)C(=O)Nc1ccc(C[C@H](NC(=O)[C@H](CO)NC(=O)[C@@H](Cc2cccnc2)NC(=O)[C@@H](Cc2ccc(Cl)cc2)NC(=O)[C@@H](Cc2ccc3ccccc3c2)NC(C)=O)C(=O)N[C@H](Cc2ccc(NC(=O)[C@@H](Cc3c[nH]cn3)NC(C)=O)cc2)C(=O)N[C@@H](CC(C)C)C(=O)N[C@@H](CCCCNC(C)C)C(=O)N2CCC[C@H]2C(=O)N[C@H](C)N)cc1`, the Duration of action [2] is reported as 24 h, the “No. of rats ovulated” value (Rattus norvegicus [12]) is reported as 8 and the Relative potency [4] is reported as 0.47. The “No. of rats ovulated” value (Rattus norvegicus [13]) was 4 and the “No. of rats ovulated” value (Rattus norvegicus [14]) was 0.

From ChEMBL document CHEMBL1128434, “Gonadotropin-releasing hormone antagonists: novel members of the azaline B family” (1995)
